This note sets out measurements from ChEMBL document CHEMBL2424622, “Development of amino-pyrimidine inhibitors of c-Jun N-terminal kinase (JNK): kinase profiling guided optimization of a 1,2,3-benzotriazole lead” (Bioorg Med Chem Lett, 2013).

Assay [1] concerns the target Serine/threonine-protein kinase MRCK alpha (Homo sapiens) (UniProt Q5VT25). Kind of assay: Competitive binding affinity to MRCKA (unknown origin) at 10 uM in presence of ATP relative to control. In outline: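 In vitro ATP-site competition binding assay across a diverse panel of 128 kinases, with compound tested at a single concentration. Kinase selectivity scores (S15) were calculated from the panel profiles.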

Assay [2] concerns the target Hepatocyte growth factor receptor (Homo sapiens) (UniProt P08581). Kind of assay: Competitive binding affinity to MET (unknown origin) at 10 uM in presence of ATP relative to control.
Assay [3] has as its target T1, Mitogen-activated protein kinase kinase kinase kinase 3 (Homo sapiens) (UniProt Q8IVH8).
T1 sequence (whole entry): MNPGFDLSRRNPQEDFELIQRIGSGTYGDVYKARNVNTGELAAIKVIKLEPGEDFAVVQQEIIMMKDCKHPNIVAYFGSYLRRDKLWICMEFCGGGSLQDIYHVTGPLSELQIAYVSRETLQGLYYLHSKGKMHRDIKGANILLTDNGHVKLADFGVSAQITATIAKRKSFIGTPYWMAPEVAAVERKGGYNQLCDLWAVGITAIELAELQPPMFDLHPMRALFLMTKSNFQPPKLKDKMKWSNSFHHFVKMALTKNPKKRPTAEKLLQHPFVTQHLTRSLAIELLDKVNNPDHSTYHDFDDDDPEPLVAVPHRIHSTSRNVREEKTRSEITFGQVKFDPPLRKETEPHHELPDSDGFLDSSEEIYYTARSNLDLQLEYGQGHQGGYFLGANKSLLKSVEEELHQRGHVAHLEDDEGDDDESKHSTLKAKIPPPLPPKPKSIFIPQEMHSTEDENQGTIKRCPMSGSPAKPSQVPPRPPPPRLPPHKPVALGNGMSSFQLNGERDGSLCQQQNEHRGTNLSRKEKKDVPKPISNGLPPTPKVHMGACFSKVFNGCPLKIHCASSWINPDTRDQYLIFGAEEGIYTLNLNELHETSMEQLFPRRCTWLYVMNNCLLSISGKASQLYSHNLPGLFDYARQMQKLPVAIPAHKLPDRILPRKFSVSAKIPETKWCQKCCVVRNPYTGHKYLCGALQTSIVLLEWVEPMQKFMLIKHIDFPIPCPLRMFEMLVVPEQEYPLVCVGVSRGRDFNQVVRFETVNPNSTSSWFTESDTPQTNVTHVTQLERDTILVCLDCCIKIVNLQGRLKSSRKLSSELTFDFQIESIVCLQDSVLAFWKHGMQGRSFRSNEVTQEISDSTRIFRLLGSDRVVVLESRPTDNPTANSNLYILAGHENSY
The assay is described as follows: Competitive binding affinity to MAP4K3 (unknown origin) at 10 uM in presence of ATP relative to control.

Assay [4] has as its target T2, Serine/threonine-protein kinase 17B (Homo sapiens) (UniProt O94768).
T2 sequence (whole entry): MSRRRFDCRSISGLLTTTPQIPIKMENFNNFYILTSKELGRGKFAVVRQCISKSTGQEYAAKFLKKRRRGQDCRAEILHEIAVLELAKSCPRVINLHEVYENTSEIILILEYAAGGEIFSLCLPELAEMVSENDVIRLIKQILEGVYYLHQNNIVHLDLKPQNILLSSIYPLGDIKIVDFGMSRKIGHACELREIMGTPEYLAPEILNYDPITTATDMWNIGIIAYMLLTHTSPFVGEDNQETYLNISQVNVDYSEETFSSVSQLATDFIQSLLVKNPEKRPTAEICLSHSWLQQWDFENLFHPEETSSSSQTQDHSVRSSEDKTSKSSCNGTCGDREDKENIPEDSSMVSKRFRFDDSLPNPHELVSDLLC
The assay is described as follows: Competitive binding affinity to DRAK2 (unknown origin) at 10 uM in presence of ATP relative to control.

The target of assay [5] is T3, Casein kinase I isoform alpha-like (Homo sapiens) (UniProt Q8N752).
T3 sequence (whole entry): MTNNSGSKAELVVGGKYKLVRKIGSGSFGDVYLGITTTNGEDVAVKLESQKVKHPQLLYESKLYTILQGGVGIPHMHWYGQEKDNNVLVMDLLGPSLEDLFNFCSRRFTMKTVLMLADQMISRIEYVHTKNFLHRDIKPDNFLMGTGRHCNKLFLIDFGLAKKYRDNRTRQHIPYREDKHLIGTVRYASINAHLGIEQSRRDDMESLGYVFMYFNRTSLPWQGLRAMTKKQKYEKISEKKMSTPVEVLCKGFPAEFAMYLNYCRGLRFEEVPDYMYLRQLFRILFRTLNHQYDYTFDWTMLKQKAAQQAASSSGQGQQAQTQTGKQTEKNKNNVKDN
Kind of assay: Competitive binding affinity to CSNK1A1L (unknown origin) at 10 uM in presence of ATP relative to control.

Assay [6] concerns the target T4, Serine/threonine-protein kinase D2 (Homo sapiens) (UniProt Q9BZL6).
T4 sequence (whole entry): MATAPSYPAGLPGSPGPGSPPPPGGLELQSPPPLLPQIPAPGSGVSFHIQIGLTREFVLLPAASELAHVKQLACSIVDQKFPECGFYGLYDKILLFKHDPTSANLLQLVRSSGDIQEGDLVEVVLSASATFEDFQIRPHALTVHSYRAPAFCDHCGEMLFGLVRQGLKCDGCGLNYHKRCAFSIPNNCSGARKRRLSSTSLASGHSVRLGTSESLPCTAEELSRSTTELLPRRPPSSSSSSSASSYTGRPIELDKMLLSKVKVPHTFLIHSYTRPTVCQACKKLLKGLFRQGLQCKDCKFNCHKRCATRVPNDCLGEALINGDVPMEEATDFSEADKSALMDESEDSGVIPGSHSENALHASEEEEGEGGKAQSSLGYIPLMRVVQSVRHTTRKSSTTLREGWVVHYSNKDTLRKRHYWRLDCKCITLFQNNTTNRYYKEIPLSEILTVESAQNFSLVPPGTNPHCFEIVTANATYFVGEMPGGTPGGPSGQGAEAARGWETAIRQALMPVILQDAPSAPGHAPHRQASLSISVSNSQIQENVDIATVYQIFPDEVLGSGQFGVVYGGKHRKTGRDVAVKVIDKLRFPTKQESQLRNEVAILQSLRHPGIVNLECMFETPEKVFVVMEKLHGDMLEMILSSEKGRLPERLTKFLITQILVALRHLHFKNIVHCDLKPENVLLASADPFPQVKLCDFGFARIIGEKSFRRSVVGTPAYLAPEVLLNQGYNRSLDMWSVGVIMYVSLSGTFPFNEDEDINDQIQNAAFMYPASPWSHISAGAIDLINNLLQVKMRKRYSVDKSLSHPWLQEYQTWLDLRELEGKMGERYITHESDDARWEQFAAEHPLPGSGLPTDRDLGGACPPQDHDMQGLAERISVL
Kind of assay: Competitive binding affinity to PRKD2 (unknown origin) at 10 uM in presence of ATP relative to control.

In assay [7] the target is Serine/threonine-protein kinase pim-3 (Homo sapiens) (UniProt Q86V86). The assay is described as follows: Competitive binding affinity to PIM3 (unknown origin) at 10 uM in presence of ATP relative to control.

Sequence of Hepatocyte growth factor receptor (Homo sapiens) (P08581 whole entry): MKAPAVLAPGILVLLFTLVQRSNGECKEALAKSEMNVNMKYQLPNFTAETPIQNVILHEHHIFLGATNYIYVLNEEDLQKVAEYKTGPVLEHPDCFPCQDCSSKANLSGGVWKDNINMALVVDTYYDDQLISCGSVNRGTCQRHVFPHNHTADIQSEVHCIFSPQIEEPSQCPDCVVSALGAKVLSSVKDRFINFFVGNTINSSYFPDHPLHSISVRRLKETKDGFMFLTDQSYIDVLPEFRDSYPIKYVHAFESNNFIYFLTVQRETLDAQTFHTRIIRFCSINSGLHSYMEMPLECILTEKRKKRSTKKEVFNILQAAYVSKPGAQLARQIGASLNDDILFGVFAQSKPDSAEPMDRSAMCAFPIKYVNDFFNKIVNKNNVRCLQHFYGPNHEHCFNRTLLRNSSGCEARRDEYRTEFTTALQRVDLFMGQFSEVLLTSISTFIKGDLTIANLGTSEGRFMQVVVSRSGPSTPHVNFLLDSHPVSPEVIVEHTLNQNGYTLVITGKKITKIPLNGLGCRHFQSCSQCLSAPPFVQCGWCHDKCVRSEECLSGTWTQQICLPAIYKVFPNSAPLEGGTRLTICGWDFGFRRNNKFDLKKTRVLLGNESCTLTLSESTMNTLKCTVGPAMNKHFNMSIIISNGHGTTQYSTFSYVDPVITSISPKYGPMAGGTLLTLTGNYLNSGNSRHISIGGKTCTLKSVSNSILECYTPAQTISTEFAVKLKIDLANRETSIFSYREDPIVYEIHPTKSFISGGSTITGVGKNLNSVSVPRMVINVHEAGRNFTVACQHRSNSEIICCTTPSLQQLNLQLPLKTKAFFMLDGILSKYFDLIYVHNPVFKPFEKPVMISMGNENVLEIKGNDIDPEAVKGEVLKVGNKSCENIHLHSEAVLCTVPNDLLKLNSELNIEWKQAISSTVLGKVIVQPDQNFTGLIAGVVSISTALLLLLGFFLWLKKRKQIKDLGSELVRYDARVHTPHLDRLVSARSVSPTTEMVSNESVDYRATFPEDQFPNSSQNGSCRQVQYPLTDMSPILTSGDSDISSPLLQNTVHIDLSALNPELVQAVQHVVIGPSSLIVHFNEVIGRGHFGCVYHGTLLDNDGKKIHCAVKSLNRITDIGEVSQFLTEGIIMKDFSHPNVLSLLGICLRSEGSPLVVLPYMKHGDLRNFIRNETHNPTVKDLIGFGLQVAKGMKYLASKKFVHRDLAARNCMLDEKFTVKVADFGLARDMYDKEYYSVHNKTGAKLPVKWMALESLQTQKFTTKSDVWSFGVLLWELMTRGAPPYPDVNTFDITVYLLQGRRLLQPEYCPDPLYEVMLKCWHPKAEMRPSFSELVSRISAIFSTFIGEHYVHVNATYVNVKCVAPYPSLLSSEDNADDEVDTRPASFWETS
Sequence of Serine/threonine-protein kinase MRCK alpha (Homo sapiens) (Q5VT25 whole entry): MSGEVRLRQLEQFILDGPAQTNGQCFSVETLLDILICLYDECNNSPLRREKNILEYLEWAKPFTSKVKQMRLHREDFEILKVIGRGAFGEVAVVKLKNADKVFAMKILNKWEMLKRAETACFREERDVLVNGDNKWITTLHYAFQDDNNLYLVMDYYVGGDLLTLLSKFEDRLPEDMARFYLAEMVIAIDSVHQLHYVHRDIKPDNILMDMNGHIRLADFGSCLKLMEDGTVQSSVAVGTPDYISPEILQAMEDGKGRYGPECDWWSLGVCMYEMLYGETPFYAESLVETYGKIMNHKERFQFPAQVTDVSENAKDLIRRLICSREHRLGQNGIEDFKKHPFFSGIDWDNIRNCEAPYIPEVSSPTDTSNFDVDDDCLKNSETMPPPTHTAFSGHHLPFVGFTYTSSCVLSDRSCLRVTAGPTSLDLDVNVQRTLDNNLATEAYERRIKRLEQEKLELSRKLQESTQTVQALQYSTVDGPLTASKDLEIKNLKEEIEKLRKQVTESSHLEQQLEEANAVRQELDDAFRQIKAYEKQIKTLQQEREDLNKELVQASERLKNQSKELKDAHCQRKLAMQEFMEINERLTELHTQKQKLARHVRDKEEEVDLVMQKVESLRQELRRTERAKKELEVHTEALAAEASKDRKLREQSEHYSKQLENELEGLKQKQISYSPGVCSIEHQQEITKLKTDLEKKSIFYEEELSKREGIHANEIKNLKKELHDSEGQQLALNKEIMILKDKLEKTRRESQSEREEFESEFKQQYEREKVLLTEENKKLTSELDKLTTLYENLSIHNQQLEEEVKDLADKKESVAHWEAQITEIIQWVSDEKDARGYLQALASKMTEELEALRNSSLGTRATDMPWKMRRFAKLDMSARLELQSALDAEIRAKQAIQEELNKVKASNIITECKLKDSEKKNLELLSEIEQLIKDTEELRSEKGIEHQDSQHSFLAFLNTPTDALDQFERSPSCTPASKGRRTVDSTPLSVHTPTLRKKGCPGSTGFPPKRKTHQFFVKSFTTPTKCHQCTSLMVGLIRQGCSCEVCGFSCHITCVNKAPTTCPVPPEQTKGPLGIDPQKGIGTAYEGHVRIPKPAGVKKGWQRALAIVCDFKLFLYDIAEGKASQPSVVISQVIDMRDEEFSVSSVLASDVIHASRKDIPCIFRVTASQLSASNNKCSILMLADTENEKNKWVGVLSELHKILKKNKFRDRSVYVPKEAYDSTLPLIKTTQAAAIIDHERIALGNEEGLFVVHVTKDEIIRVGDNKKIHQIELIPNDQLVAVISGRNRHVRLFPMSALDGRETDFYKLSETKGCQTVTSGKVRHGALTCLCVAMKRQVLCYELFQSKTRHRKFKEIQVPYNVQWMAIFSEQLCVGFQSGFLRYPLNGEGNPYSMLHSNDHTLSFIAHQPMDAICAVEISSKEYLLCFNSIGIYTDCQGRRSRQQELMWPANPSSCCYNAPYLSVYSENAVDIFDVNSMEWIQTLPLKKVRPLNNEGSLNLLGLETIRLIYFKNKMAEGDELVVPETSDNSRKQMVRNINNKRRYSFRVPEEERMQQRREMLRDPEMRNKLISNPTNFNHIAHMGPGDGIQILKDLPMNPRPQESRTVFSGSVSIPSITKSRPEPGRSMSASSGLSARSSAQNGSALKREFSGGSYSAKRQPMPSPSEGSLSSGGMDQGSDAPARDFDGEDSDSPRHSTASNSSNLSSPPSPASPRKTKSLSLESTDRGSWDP

`O[C@H]1CC[C@H](Nc2nccc(-n3ccc4ccccc43)n2)CC1`: the inhibition in assay [1] was < 50%; in assay [2], 93%; in assay [3], < 50%; in assay [4] it was < 50%; in assay [5], 74%; in assay [6], 88%. Also, the inhibition in assay [7] was < 50%.
For `O[C@H]1CC[C@H](Nc2nccc(-n3ncc4ccccc43)n2)CC1`, the inhibition in assay [1] is < 50%; in assay [2] it was 96%; in assay [3], < 50%; in assay [4], 91%; in assay [5] it was 91%; in assay [6] it was 91%. In assay [7], the inhibition is 96%.
On to `O[C@H]1CC[C@H](Nc2nccc(-c3n[nH]c4ccccc34)n2)CC1`, for which the inhibition in assay [1] is < 50%; in assay [2] it was 98%; in assay [3], 97%; in assay [5], 100%.
With `O[C@H]1CC[C@H](Nc2nccc(-n3nnc4ccccc43)n2)CC1`, the inhibition in assay [1] is < 50%; in assay [2], 97%; in assay [3], < 50%; in assay [4], 86%; in assay [5], 100%; in assay [6] it was 98%. Also, in assay [7], the inhibition turned out to be 88%.
